Assay results from ChEMBL document CHEMBL4396883, “Discovery of CDK5 Inhibitors through Structure-Guided Approach” (ACS Med Chem Lett, 2019).
Calls of active or inactive are those of the source. No cut-off for these calls is given here.

Assays:
[1] = biological target: Cyclin-dependent kinase 5 (Homo sapiens) (UniProt Q00535); experiment: Inhibition of CDK5 in human MOLM13 cells assessed as decrease in cyclin D1 level at 5 to 10 uM measured after 24 hrs incubation by Western blot analysis; assay type: cell-based
Chain of Cyclin-dependent kinase 5 (Homo sapiens) (Q00535 whole entry, looked up): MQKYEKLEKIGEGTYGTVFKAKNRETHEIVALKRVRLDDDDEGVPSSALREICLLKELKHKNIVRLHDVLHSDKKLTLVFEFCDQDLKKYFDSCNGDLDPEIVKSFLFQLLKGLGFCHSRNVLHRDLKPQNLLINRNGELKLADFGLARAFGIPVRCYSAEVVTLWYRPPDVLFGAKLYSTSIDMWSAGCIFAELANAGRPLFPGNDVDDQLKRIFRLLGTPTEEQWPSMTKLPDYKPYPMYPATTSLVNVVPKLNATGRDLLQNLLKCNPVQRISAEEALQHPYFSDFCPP
How it was run: (§1)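 Cells treated for 24 h; lysates immunoblotted for pAkt (S473), pRB (S780), cyclin D1, p27KIP1, and cleaved caspase 3 and 7 (MOLM-13); at least two independent repeats.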

[2] = test system: MV4-11; experiment: Cell cycle arrest in human MV4-11 cells assessed as accumulation at G1 phase at 2.5 to 10 uM measured after 24 hrs by propidium iodide staining based flow cytometry analysis; assay type: functional
How it was run: (§2)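 MV4-11 cells treated 24 h at 2.5 and 10 μM; cell-cycle phase distribution (sub-G1, G1, S, G2/M) by flow cytometry; at least two independent experiments, numerical data as mean value.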

[3] = biological target: Cyclin-dependent kinase 5 (Homo sapiens) (UniProt Q00535); experiment: Inhibition of CDK5 in human MOLM13 cells assessed as decrease in phosphorylated Akt protein level at 5 to 10 uM measured after 24 hrs incubation by Western blot analysis; assay type: cell-based; how it was run: as §1
[4] = biological target: CDK7/Cyclin H/MNAT1 (Homo sapiens, UniProt P50613); experiment: Inhibition of CDK7/cyclinH/MAT1 (unknown origin) using RBER-IRStide as substrate incubated for 120 mins in presence of ATP by ADP-Glo kinase assay; assay type: protein-complex assay
Chain of CDK7/Cyclin H/MNAT1 (P51946 whole entry, the tested form may be a part): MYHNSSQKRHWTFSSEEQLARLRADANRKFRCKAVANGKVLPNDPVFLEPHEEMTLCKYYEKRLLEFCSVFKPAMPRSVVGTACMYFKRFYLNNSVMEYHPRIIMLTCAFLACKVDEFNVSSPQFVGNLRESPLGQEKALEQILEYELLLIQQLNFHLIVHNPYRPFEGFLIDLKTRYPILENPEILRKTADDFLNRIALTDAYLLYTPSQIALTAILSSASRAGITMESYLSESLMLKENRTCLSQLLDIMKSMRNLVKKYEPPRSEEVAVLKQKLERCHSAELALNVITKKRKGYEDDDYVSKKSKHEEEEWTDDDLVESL
Chain of CDK7/Cyclin H/MNAT1 (P50613 whole entry, the tested form may be a part): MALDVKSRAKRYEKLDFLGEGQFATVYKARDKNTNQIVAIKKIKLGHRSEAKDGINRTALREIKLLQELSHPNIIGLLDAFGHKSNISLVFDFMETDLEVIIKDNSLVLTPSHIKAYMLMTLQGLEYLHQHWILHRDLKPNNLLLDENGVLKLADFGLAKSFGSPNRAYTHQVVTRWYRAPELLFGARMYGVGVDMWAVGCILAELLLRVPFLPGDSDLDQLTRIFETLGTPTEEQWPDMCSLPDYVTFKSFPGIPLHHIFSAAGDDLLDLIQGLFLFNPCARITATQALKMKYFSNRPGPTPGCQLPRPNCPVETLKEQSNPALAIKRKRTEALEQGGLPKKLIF
Chain of CDK7/Cyclin H/MNAT1 (P51948 whole entry, further chain, the tested form may be a part): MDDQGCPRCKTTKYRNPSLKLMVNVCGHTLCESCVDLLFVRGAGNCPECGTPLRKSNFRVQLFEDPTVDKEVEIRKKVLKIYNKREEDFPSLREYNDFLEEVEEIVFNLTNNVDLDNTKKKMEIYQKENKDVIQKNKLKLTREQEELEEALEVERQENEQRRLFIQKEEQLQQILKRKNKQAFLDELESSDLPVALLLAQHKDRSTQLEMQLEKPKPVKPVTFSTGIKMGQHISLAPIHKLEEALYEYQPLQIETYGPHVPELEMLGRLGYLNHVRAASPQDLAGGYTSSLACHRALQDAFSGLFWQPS

[5] = biological target: CDK6/cyclin D3 (Homo sapiens, UniProt Q00534); experiment: Inhibition of human recombinant N-terminal GST-tagged CDK6 (M1-A326 residues) and His6 tagged Cyclin D3 (M1-L292 residues) expressed in sf9 cells using histone H1 (GGGPATPKKAKKL) as substrate incubated for 60 mins in presence of ATP by ADP-Glo kinase assay
Chain of CDK6/cyclin D3 (P30281 whole entry, the tested form may be a part): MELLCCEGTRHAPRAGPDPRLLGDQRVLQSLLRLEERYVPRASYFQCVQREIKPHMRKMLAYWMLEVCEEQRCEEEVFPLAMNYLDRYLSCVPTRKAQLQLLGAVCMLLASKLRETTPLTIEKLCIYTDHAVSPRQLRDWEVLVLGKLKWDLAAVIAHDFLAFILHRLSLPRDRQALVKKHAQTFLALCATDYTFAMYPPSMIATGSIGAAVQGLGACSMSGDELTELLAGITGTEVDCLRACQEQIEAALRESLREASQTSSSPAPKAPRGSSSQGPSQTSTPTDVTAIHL
Chain of CDK6/cyclin D3 (Q00534 whole entry, the tested form may be a part): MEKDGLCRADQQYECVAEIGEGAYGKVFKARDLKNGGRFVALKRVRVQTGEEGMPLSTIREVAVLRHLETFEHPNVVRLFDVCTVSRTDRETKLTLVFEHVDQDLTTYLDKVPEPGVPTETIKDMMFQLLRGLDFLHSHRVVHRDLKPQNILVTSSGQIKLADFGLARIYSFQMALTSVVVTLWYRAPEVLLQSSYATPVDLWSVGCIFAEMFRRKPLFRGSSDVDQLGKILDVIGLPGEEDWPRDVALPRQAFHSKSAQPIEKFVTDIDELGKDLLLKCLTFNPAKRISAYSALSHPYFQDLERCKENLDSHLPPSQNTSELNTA

[6] = test system: MOLM-13; experiment: Induction of apoptosis in human MOLM13 cells assessed as viable cells at 10 uM measured after 24 hrs by Annexin V-FITC/PI staining based flow cytometry relative to control; assay type: functional; conditions: MOLM-13, 24 h, read-out: Activity
[7] = test system: MOLM-13; experiment: Induction of apoptosis in human MOLM13 cells assessed as early apoptotic cells at 10 uM measured after 24 hrs by Annexin V-FITC/PI staining based flow cytometry (reference value: 3.38%); assay type: functional
[8] = biological target: Cyclin-dependent kinase 1/cyclin B1 (Homo sapiens, UniProt P06493); experiment: Inhibition of CDK1/CyclinB1 (unknown origin) using histone H1 (GGGPATPKKAKKL) as substrate incubated for 80 mins in presence of ATP by ADP-Glo kinase assay; assay type: protein-complex assay
Chain of Cyclin-dependent kinase 1/cyclin B1 (P06493 whole entry): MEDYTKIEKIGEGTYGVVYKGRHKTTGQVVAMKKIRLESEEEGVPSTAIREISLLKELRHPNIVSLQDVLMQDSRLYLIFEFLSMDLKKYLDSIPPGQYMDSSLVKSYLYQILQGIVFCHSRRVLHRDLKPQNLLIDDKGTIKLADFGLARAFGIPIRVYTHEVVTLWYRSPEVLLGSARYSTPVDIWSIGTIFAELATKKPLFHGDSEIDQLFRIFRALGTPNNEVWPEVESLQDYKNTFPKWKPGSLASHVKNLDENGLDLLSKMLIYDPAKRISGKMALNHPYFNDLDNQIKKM
Chain of Cyclin-dependent kinase 1/cyclin B1 (P14635 whole entry, further chain): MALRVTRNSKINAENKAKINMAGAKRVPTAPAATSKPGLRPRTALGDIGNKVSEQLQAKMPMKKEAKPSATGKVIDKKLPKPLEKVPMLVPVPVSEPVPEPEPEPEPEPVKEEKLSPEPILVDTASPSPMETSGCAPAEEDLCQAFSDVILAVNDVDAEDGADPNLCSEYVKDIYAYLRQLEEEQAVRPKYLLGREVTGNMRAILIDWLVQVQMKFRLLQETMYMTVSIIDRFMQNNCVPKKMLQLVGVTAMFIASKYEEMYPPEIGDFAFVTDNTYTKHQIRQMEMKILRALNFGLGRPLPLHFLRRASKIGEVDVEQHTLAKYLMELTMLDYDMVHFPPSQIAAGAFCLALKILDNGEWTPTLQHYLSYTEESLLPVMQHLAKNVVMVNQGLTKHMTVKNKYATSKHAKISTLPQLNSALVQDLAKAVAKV

[9] = test system: MOLM-13; experiment: Induction of apoptosis in human MOLM13 cells assessed as necrotic cells at 10 uM measured after 24 hrs by Annexin V-FITC/PI staining based flow cytometry relative to control; assay type: functional
[10] = organism: Homo sapiens; experiment: Selectivity ratio of Ki for recombinant full length N-terminal GST tagged human CDK2/CyclinA expressed in baculovirus infected sf9 cells using histone H1 as substrate to recombinant full length N-terminal GST tagged human CDK5/p25 expressed in baculovirus infected sf9 cells using histone H1 as substrate by ADP-Glo kinase assay
[11] = test system: MV4-11; experiment: Cell cycle arrest in human MV4-11 cells assessed as accumulation at S phase at 10 uM measured after 24 hrs by propidium iodide staining based flow cytometry relative to control; assay type: functional; how it was run: as §2
[12] = test system: MV4-11; experiment: Cell cycle arrest in human MV4-11 cells assessed as accumulation at G2/M phase at 10 uM measured after 24 hrs by propidium iodide staining based flow cytometry relative to control; assay type: functional; how it was run: as §2
[13] = test system: MV4-11; experiment: Cell cycle arrest in human MV4-11 cells assessed as accumulation at G1 phase at 10 uM measured after 24 hrs by propidium iodide staining based flow cytometry relative to control; assay type: functional; how it was run: as §2
[14] = test system: MV4-11; experiment: Cell cycle arrest in human MV4-11 cells assessed as accumulation at sub G1 phase at 10 uM measured after 24 hrs by propidium iodide staining based flow cytometry relative to control; assay type: functional; how it was run: as §2

Row | inhibition [1] | inhibition [3] | Ki [4] | Ki [5] | Ki [8] | Structure (SMILES) | Activity [2] | viability at 10 µM [6] | Activity [7] | Activity [9] | Ratio Ki [10] | Activity [11] | Activity [12] | Activity [13] | Activity [14]
1 | Active | Active | > 5 µM | > 5 µM | 2.36 µM | Cc1cccc(Nc2ncc3c(n2)CCCC3)c1 | Active | 61.8% | 30.11% | 0.17% | 4 |  |  |  | 
2 | Active | Active | > 5 µM | 3.01 µM | 2.61 µM | NS(=O)(=O)c1cccc(Nc2ncc3c(n2)CCCC3)c1 | Active |  | 18.34% |  |  | 2.67% | 3.15% | 88.08% | 5.08%
